# B1: Carboxypeptidase G2 (Pseudomonas aeruginosa (strain ATCC 15692 / PAO1 / 1C / PRS 101 / LMG12228)), Q9I056 (protein)
# chain: MHARRLPRLLPLALAFLLSPAAFAADTPAAELLRQAEAERPAYLDTLRQLVAVDSGTGQAEGLGQLSALLAERLQALGAQVRSAPATPSAGDNLVATLDGTGSKRFLLMIHYDTVFAAGSAAKRPFREDAERAYGPGVADAKGGVAMVLHALALLRQQGFRDYGRITVLFNPDEETGSAGSKQLIAELARQQDYVFSYEPPDRDAVTVATNGIDGLLLEVKGRSSHAGSAPEQGRNAILELSHQLLRLKDLGDPAKGTTLNWTLARGGEKRNIIPAEASAEADMRYSDPAESERVLADARKLTGERLVADTEVSLRLDKGRPPLVKNPASQRLAETAQTLYGRIGKRIEPIAMRFGTDAGYAYVPGSDKPAVLETLGVVGAGLHSEAEYLELSSIAPRLYLTVALIRELSAD
# Legend:
# [1] = Half-life period (prodrug) was determined; type: ADME
# Method in brief: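 Aqueous stability: 100 µM compound in CPG2 assay buffer (100 mM Tris-HCl pH 7.3, 260 µM ZnCl₂). Remaining parent measured by isocratic reverse-phase HPLC (10 mM ammonium acetate pH 5.0/methanol, UV 250 or 265-275 nm) at several times. Half-life from one-phase exponential decay fit. Labile compounds instead followed by absorbance change over 3 min; t½ = 0.69/rate constant.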
# [2] = tested on: WiDr; assay: Cytotoxicity in WiDr cells expressing surface-tethered carboxypeptidase G2 (CPG2); type: functional, cell-based; details: Homo sapiens
# Method in brief: (§1)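 WiDr cells stably expressing surface-tethered CPG2 (stCPG2(Q)3) or β-galactosidase control; 2 × 10⁶ cells seeded, confluent after 48 h. Compound in DMSO stock diluted in medium, re-added at similar concentration after 1 h, further 20 h exposure. Cells reseeded in quadruplicate at ~2 × 10³/well, grown until controls confluent; SRB stain, 590 nm. IC50 from log dose-response sigmoid fit.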
# [3] = Ratio of the half-life period of the prodrug and the drug was determined; type: ADME
# [4] = tested on: WiDr; assay: Cytotoxicity in WiDr cells expressing beta-galactosidase control; type: functional, cell-based; details: Homo sapiens; method in brief: as §1
# [5] = molecular target: T1, Carboxypeptidase G2 (Pseudomonas aeruginosa (strain ATCC 15692 / PAO1 / 1C / PRS 101 / LMG12228)) (UniProt Q9I056); assay: (§2) The kinetics of activation of the self-immolative prodrug by Carboxypeptidase G2 was measured
# T1 sequence (whole entry): B1 chain
# Method in brief: (§3)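 CPG2 (50 mU) with prodrug 5-50 µM in 5 µM steps in CPG2 assay buffer (100 mM Tris-HCl pH 7.3, 260 µM ZnCl₂), 37 °C. Remaining prodrug quantified by HPLC at 0, 5, 10, 15 and 20 min; Km and kcat derived.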
# [6] = molecular target: T1, Carboxypeptidase G2 (Pseudomonas aeruginosa (strain ATCC 15692 / PAO1 / 1C / PRS 101 / LMG12228)); assay: Ratio of kinetic constants Kcat and Km was determined against Carboxypeptidase G2; method in brief: as §3
# [7] = tested on: WiDr; assay: Compound was tested for cytotoxicity in WiDr cells engineered for stable expression of beta-galactosidase; type: functional, cell-based; details: Homo sapiens; method in brief: as §1
# [8] = tested on: WiDr; assay: Compound was tested for cytotoxicity in WiDr cells engineered for stable expression of surface-tethered CPG2; type: functional, cell-based; details: Homo sapiens; method in brief: as §1
# [9] = compound: CN(C(=O)OCc1ccc(NC(=O)N[C@@H](CCC(=O)O)C(=O)O)cc1)c1ccc(N(CCCl)CCCl)cc1; assay: as §2; method in brief: as §3
# [10] = compound: CN(C(=O)OCc1ccc(OC(=O)N[C@@H](CCC(=O)O)C(=O)O)cc1)c1ccc(N(CCCl)CCCl)cc1; assay: as §2; method in brief: as §3
# [11] = compound: O=C(O)CC[C@H](NC(=O)Nc1ccc(CO)cc1)C(=O)O; assay: as §2; method in brief: as §3
# [12] = compound: O=C(O)CC[C@H](NC(=O)Nc1ccc(COC(=O)Nc2ccc(N(CCCl)CCCl)cc2)cc1)C(=O)O; assay: as §2; method in brief: as §3
# [13] = compound: O=C(O)CC[C@H](NC(=O)Nc1ccc(COC(=O)Nc2ccccc2N(CCCl)CCCl)cc1)C(=O)O; assay: as §2; method in brief: as §3
# [14] = compound: O=C(O)CC[C@H](NC(=O)Oc1ccc(CO)cc1)C(=O)O; assay: as §2; method in brief: as §3
# [15] = compound: O=C(O)CC[C@H](NC(=O)Oc1ccc(COC(=O)Nc2ccc(N(CCCl)CCCl)cc2)cc1)C(=O)O; assay: as §2; method in brief: as §3
# [16] = compound: O=C(O)CC[C@H](NC(=O)Oc1ccc(COC(=O)Nc2ccccc2N(CCCl)CCCl)cc1)C(=O)O; assay: as §2; method in brief: as §3
Molecule,T1/2 [1] [min],IC50 [2] [µM],Ratio [3],IC50 [4] [µM],k cat [5] [s⁻¹],other results
CN(C(=O)OCc1ccc(NC(=O)N[C@@H](CCC(=O)O)C(=O)O)cc1)c1ccc(N(CCBr)CCBr)cc1,2.8,4.1,1,–,–,–
O=C(O)CC[C@H](NC(=O)Nc1ccc(COC(=O)Nc2ccc(N(CCI)CCI)cc2)cc1)C(=O)O,0.97,1.8,1.9,180,–,–
O=C(O)CC[C@H](NC(=O)Nc1ccc(CO)cc1)C(=O)O,–,–,–,–,65.4,k cat/Km [6]: 21.1
O=C(O)CC[C@H](NC(=O)Nc1ccc(COC(=O)Nc2ccccc2N(CCI)CCI)cc1)C(=O)O,2.7,3,–,149,–,–
CS(=O)(=O)OCCN(CCCl)c1ccccc1NC(=O)OCc1ccc(OC(=O)N[C@@H](CCC(=O)O)C(=O)O)cc1,10,28.5,–,148,–,–
O=C(O)CC[C@H](NC(=O)Nc1ccc(COC(=O)Nc2ccccc2N(CCBr)CCBr)cc1)C(=O)O,3,4.7,3.5,118,–,–
CS(=O)(=O)OCCN(CCCl)c1ccc(C(=O)N[C@@H](CCC(=O)O)C(=O)O)cc1,59,–,2.3,–,–,IC50 [7]: 3.23 mM; IC50 [8]: 100 µM
CN(C(=O)OCc1ccc(OC(=O)N[C@@H](CCC(=O)O)C(=O)O)cc1)c1ccc(N(CCBr)CCBr)cc1,2.7,3.6,1,27.2,–,–
O=C(O)CC[C@H](NC(=O)Nc1ccc(COC(=O)Nc2ccc(N(CCCl)CCCl)cc2)cc1)C(=O)O,–,–,–,–,10,–
O=C(O)CC[C@H](NC(=O)Nc1ccc(COC(=O)Nc2ccccc2N(CCCl)CCCl)cc1)C(=O)O,107.5,4.5,13.9,21.1,2.92,k cat/Km [6]: 5.31
CN(C(=O)OCc1ccc(NC(=O)N[C@@H](CCC(=O)O)C(=O)O)cc1)c1ccc(N(CCI)CCI)cc1,3.9,1.5,6.5,–,–,–
CS(=O)(=O)OCCN(CCOS(C)(=O)=O)c1ccccc1NC(=O)OCc1ccc(OC(=O)N[C@@H](CCC(=O)O)C(=O)O)cc1,10.8,40,–,208,–,–
CN(C(=O)OCc1ccc(NC(=O)N[C@@H](CCC(=O)O)C(=O)O)cc1)c1ccc(N(CCCl)CCCl)cc1,173.6,2.5,20.9,39.7,5.5,k cat/Km [6]: 0.91
O=C(O)CC[C@H](NC(=O)Oc1ccc(COC(=O)Nc2ccccc2N(CCBr)CCBr)cc1)C(=O)O,3.74,95.2,3.5,183,–,–
O=C(O)CC[C@H](NC(=O)Oc1ccc(COC(=O)Nc2ccccc2N(CCCl)CCCl)cc1)C(=O)O,146.3,28.1,11.9,38.1,4.27,k cat/Km [6]: 4.14
O=C(O)CC[C@H](NC(=O)Oc1ccc(COC(=O)Nc2ccccc2N(CCI)CCI)cc1)C(=O)O,2.1,19,–,73.3,–,–
O=C(O)CC[C@H](NC(=O)Oc1ccc(CO)cc1)C(=O)O,–,–,–,–,140,k cat/Km [6]: 82.3
O=C(O)CC[C@H](NC(=O)Nc1ccc(COC(=O)Nc2ccc(N(CCBr)CCBr)cc2)cc1)C(=O)O,0.85,3.1,0.4,205,–,–
O=C(O)CC[C@H](NC(=O)Oc1ccc(COC(=O)Nc2ccc(N(CCBr)CCBr)cc2)cc1)C(=O)O,0.9,2.6,0.4,99.7,–,–
O=C(O)CC[C@H](NC(=O)Oc1ccc(COC(=O)Nc2ccc(N(CCI)CCI)cc2)cc1)C(=O)O,0.98,1.3,2,53.6,–,–
CN(C(=O)OCc1ccc(OC(=O)N[C@@H](CCC(=O)O)C(=O)O)cc1)c1ccc(N(CCCl)CCCl)cc1,173.6,1.7,20.6,19.6,4.32,k cat/Km [6]: 1.78
CN(C(=O)OCc1ccc(OC(=O)N[C@@H](CCC(=O)O)C(=O)O)cc1)c1ccc(N(CCI)CCI)cc1,4.6,2.6,7.7,21.5,–,–
O=C(O)CC[C@H](NC(=O)Oc1ccc(COC(=O)Nc2ccc(N(CCCl)CCCl)cc2)cc1)C(=O)O,–,–,–,–,< 10,–
B1,–,–,–,–,–,Km [9]: 6.05 µM; Km [10]: 2.43 µM; Km [11]: 3.1 µM; Km [12]: < 5 µM; Km [13]: 0.55 µM; Km [14]: 1.7 µM; Km [15]: < 5 µM; Km [16]: 1.02 µM

# Reference: ChEMBL document CHEMBL1136779 (J Med Chem, 2003)
